How the values were obtained:
Cannabinoid receptor 2 = Cannabinoid receptor 2 (Homo sapiens, UniProt P34972); assay: Binding affinity to human CB2 receptor
Cannabinoid receptor 1 = Cannabinoid receptor 1 (Homo sapiens, UniProt P21554); assay: Binding affinity to human CB1 receptor
[1] = Oral bioavailability in rat at 1 mg/kg, iv after 4 hrs; format: ADME, organism-based; details: in vivo
[2] = Half life in rat at 1 mg/kg, iv after 4 hrs; format: ADME, organism-based; design: dose 1 mg/kg, route intravenous; details: in vivo
[3] = Drug level in rat plasma at 1 mg/kg, iv after 4 hrs; format: ADME, organism-based; design: dose 1 mg/kg, route intravenous; details: read-out: Drug uptake
How it was run: (§1)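 Rats given 1 mg/kg intravenously; brain and plasma drug concentrations measured 4 h after dosing, and the brain/plasma ratio taken from these levels.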

[4] = Clearance in rat plasma at 1 mg/kg, iv after 4 hrs; format: ADME, organism-based; design: dose 1 mg/kg, route intravenous
[5] = Ratio of drug level in brain to plasma in rat at 1 mg/kg, iv after 4 hrs; format: ADME, organism-based; design: dose 1 mg/kg, route intravenous; details: brain and plasma; how it was run: as §1
[6] = Drug level in rat brain at 1 mg/kg, iv after 4 hrs; format: ADME, organism-based; design: dose 1 mg/kg, route intravenous; details: read-out: Drug uptake; how it was run: as §1

Sequence of Cannabinoid receptor 2 (P34972 whole entry): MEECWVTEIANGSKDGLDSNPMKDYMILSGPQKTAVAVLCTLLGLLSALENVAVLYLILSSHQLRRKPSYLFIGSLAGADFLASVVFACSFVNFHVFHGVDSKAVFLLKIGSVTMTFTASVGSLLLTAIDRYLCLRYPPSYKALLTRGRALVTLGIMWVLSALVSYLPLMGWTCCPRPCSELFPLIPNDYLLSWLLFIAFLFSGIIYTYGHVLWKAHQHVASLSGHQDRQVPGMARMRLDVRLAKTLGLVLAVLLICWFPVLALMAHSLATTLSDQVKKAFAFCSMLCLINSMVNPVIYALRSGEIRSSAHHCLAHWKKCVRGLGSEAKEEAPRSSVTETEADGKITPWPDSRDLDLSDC
Sequence of Cannabinoid receptor 1 (P21554 whole entry): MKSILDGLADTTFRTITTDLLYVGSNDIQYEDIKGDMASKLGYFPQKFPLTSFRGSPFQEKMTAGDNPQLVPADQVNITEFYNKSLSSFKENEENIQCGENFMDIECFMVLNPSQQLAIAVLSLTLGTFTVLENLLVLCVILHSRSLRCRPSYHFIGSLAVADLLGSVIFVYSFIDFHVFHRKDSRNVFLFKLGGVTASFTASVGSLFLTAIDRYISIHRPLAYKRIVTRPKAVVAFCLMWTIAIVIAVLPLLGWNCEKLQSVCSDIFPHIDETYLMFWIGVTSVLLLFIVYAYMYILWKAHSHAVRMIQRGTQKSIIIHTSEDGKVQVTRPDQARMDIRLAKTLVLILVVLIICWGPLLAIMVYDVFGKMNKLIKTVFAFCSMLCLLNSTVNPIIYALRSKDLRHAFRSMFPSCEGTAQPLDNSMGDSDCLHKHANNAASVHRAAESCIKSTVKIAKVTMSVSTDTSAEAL

Structure (SMILES)	IC50 (Cannabinoid receptor 2)	IC50 (Cannabinoid receptor 1)	also measured
CCC1(CC)CC(=O)c2cc(-c3ccc(Cl)cc3)c(-c3ccccc3Cl)nc2O1	4.2 µM	15 nM	
CN1CCC2(CC1)CC(=O)c1cc(-c3ccc(Cl)cc3)c(-c3ccccc3Cl)nc1O2	> 2 µM	790 nM	
O=C1CC(c2cccc(F)c2)Oc2nc(-c3ccccc3Cl)c(-c3ccc(Cl)cc3)cc21 (racemic)	> 2 µM	1.7 nM	
CC1(C)CC(O)c2cc(-c3ccc(Cl)cc3)c(-c3ccc(Cl)cc3Cl)nc2O1 (racemic)	4.95 µM	130 nM	
CC1(C)CC(NC(=O)C(C)(C)CO)c2cc(-c3ccc(Cl)cc3)c(-c3ccc(Cl)cc3Cl)nc2O1 (single isomer, unassigned; enantiomer 1) [N-(6-(4-CHLOROPHENYL)-7-(2,4-DICHLOROPHENYL)-2,2-DIMETHYL-3,4-DIHYDRO-2H-PYRANO[2,3-B]PYRIDIN-4-YL)-3-HYDROXY-2,2-DIMETHYLPROPANAMIDE (ENANTIOMERIC MIX)]	0.57 µM	2.1 nM	
CC1(C)CC(C(N)=O)c2cc(-c3ccc(Cl)cc3)c(-c3ccc(Cl)cc3Cl)nc2O1 (single isomer, unassigned; enantiomer 2) [6-(4-CHLOROPHENYL)-7-(2,4-DICHLOROPHENYL)-2,2-DIMETHYL-3,4-DIHYDRO-2H-PYRANO[2,3-B]PYRIDINE-4-CARBOXAMIDE (ENANTIOMERIC MIX)]	> 2 µM	220 nM	
O=C(CO)NC1CC2(CCCCC2)Oc2nc(-c3ccccc3Cl)c(-c3ccc(Cl)cc3)cc21 (racemic)	4.2 µM	0.3 nM	bioavailability [1]: 13%; half-life [2]: 48 min; concentration at 4 h [3]: 16 nM; clearance [4]: 34 mL/min/kg; Kp at 4 h [5]: 1.7; concentration at 4 h [6]: 27 nM
O=C1CC2(CCSCC2)Oc2nc(-c3ccccc3Cl)c(-c3ccc(Cl)cc3)cc21	8 µM	4.9 nM	
CC(C)(O)C(=O)NC1CC2(CCCCC2)Oc2nc(-c3ccccc3Cl)c(-c3ccc(Cl)cc3)cc21 (single isomer, unassigned; enantiomer 2) [N-(7'-(2-CHLOROPHENYL)-6'-(4-CHLOROPHENYL)-3',4'-DIHYDROSPIRO[CYCLOHEXANE-1,2'-PYRANO[2,3-B]PYRIDINE]-4'-YL)-2-HYDROXY-2-METHYLPROPANAMIDE (ENANTIOMERIC MIX)]	12 µM	18 nM	
O=C1CC2(CCCC2)Oc2nc(-c3ccccc3Cl)c(-c3ccc(Cl)cc3)cc21	3 µM	23 nM	
CC1(C)CC(NC(=O)C(C)(C)CO)c2cc(-c3ccc(Cl)cc3)c(-c3ccc(Cl)cc3Cl)nc2O1 (single isomer, unassigned; enantiomer 2) [N-(6-(4-CHLOROPHENYL)-7-(2,4-DICHLOROPHENYL)-2,2-DIMETHYL-3,4-DIHYDRO-2H-PYRANO[2,3-B]PYRIDIN-4-YL)-3-HYDROXY-2,2-DIMETHYLPROPANAMIDE (ENANTIOMERIC MIX)]	7.6 µM	34 nM	
C[C@@H](O)C(=O)NC1CC(C)(C)Oc2nc(-c3ccc(Cl)cc3Cl)c(-c3ccc(Cl)cc3)cc21 (single isomer, unassigned)			bioavailability [1]: 100%; half-life [2]: 474 min; concentration at 4 h [3]: 321 nM; clearance [4]: 4 mL/min/kg; Kp at 4 h [5]: 0.38; concentration at 4 h [6]: 122 nM
CC1(C)CC(NC(=O)CO)c2cc(-c3ccc(Cl)cc3)c(-c3ccc(Cl)cc3Cl)nc2O1 (single isomer, unassigned; enantiomer 1) [N-(6-(4-CHLOROPHENYL)-7-(2,4-DICHLOROPHENYL)-2,2-DIMETHYL-3,4-DIHYDRO-2H-PYRANO[2,3-B]PYRIDIN-4-YL)-2-HYDROXYACETAMIDE (ENANTIOMERIC MIX)]	4.78 µM	1.7 nM	
C[C@H](O)C(=O)NC1CC2(CCCCC2)Oc2nc(-c3ccccc3Cl)c(-c3ccc(Cl)cc3)cc21 (stereo in doubt; 12f) [(2S)-N-(7'-(2-CHLOROPHENYL)-6'-(4-CHLOROPHENYL)-3',4'-DIHYDROSPIRO[CYCLOHEXANE-1,2'-PYRANO[2,3-B]PYRIDINE]-4'-YL)-2-HYDROXYPROPANAMIDE (ENANTIOMERIC MIX)]	10 µM	13 nM	
CC1CC(=O)c2cc(-c3ccc(Cl)cc3)c(-c3ccccc3Cl)nc2O1 (racemic)	6.3 µM	21 nM	
C[C@@H](O)C(=O)NC1CC2(CCCCC2)Oc2nc(-c3ccccc3Cl)c(-c3ccc(Cl)cc3)cc21 (single isomer, unassigned; enantiomer 1)	3.6 µM	0.2 nM	
CC(C)(CO)NC(=O)C1CC(C)(C)Oc2nc(-c3ccc(Cl)cc3Cl)c(-c3ccc(Cl)cc3)cc21 (single isomer, unassigned; enantiomer 1) [6-(4-CHLOROPHENYL)-7-(2,4-DICHLOROPHENYL)-N-(1-HYDROXY-2-METHYLPROPAN-2-YL)-2,2-DIMETHYL-3,4-DIHYDRO-2H-PYRANO[2,3-B]PYRIDINE-4-CARBOXAMIDE (ENANTIOMERIC MIX)]	5.15 µM	14 nM	
CC1(C)CC(NC(=O)CO)c2cc(-c3ccc(Cl)cc3)c(-c3ccccc3Cl)nc2O1 (single isomer, unassigned) [N-(7-(2-CHLOROPHENYL)-6-(4-CHLOROPHENYL)-2,2-DIMETHYL-3,4-DIHYDRO-2H-PYRANO[2,3-B]PYRIDIN-4-YL)-2-HYDROXYACETAMIDE (ENANTIOMERIC MIX)]	10.1 µM	360 nM	

Structure (SMILES)	IC50 (Cannabinoid receptor 2)	IC50 (Cannabinoid receptor 1)	also measured
C[C@H](O)C(=O)NC1CC2(CCCCC2)Oc2nc(-c3ccccc3Cl)c(-c3ccc(Cl)cc3)cc21 (stereo in doubt; 12e) [(2S)-N-(7'-(2-CHLOROPHENYL)-6'-(4-CHLOROPHENYL)-3',4'-DIHYDROSPIRO[CYCLOHEXANE-1,2'-PYRANO[2,3-B]PYRIDINE]-4'-YL)-2-HYDROXYPROPANAMIDE (ENANTIOMERIC MIX)]	1.8 µM	0.4 nM	
CC1(C)CC(C)(O)c2cc(-c3ccc(Cl)cc3)c(-c3ccc(Cl)cc3Cl)nc2O1 (racemic)	2.92 µM	80 nM	
CC1(C)CC(N)c2cc(-c3ccc(Cl)cc3)c(-c3ccc(Cl)cc3Cl)nc2O1 (racemic)	7.76 µM	110 nM	
CC1(C)CC(NC(=O)CO)c2cc(-c3ccc(Cl)cc3)c(-c3ccccc3Cl)nc2O1 (single isomer, unassigned; enantiomer 1) [N-(7-(2-CHLOROPHENYL)-6-(4-CHLOROPHENYL)-2,2-DIMETHYL-3,4-DIHYDRO-2H-PYRANO[2,3-B]PYRIDIN-4-YL)-2-HYDROXYACETAMIDE (ENANTIOMERIC MIX)]	> 2 µM	46 nM	
O=C1CC2(CCS(=O)(=O)CC2)Oc2nc(-c3ccccc3Cl)c(-c3ccc(Cl)cc3)cc21	4.1 µM	15 nM	
CC1(C)CC(NC(=O)CCO)c2cc(-c3ccc(Cl)cc3)c(-c3ccc(Cl)cc3Cl)nc2O1 (single isomer, unassigned; enantiomer 2) [N-(6-(4-CHLOROPHENYL)-7-(2,4-DICHLOROPHENYL)-2,2-DIMETHYL-3,4-DIHYDRO-2H-PYRANO[2,3-B]PYRIDIN-4-YL)-3-HYDROXYPROPANAMIDE (ENANTIOMERIC MIX)]	5.4 µM	14 nM	
CC(C)C1CC(=O)c2cc(-c3ccc(Cl)cc3)c(-c3ccccc3Cl)nc2O1 (racemic)	3.3 µM	3.2 nM	
CC(C)(CO)NC(=O)C1CC(C)(C)Oc2nc(-c3ccc(Cl)cc3Cl)c(-c3ccc(Cl)cc3)cc21 (single isomer, unassigned; enantiomer 2) [6-(4-CHLOROPHENYL)-7-(2,4-DICHLOROPHENYL)-N-(1-HYDROXY-2-METHYLPROPAN-2-YL)-2,2-DIMETHYL-3,4-DIHYDRO-2H-PYRANO[2,3-B]PYRIDINE-4-CARBOXAMIDE (ENANTIOMERIC MIX)]	7.45 µM	150 nM	
CC1(C)CC(NC(=O)CO)c2cc(-c3ccc(Cl)cc3)c(-c3ccc(Cl)cc3Cl)nc2O1 (single isomer, unassigned; enantiomer 2) [N-(6-(4-CHLOROPHENYL)-7-(2,4-DICHLOROPHENYL)-2,2-DIMETHYL-3,4-DIHYDRO-2H-PYRANO[2,3-B]PYRIDIN-4-YL)-2-HYDROXYACETAMIDE (ENANTIOMERIC MIX)]	6.61 µM	670 nM	
O=C1CC2(CCCCC2)Oc2nc(-c3ccccc3Cl)c(-c3ccc(Cl)cc3)cc21	8.3 µM	8.2 nM	
CC(C)(C)C1CC(=O)c2cc(-c3ccc(Cl)cc3)c(-c3ccccc3Cl)nc2O1 (racemic)	3.4 µM	1.9 nM	
CC(=O)NC1CC2(CCCCC2)Oc2nc(-c3ccccc3Cl)c(-c3ccc(Cl)cc3)cc21 (racemic)	3.9 µM	1.3 nM	
CC1(C)CC(C(N)=O)c2cc(-c3ccc(Cl)cc3)c(-c3ccc(Cl)cc3Cl)nc2O1 (single isomer, unassigned; enantiomer 1) [6-(4-CHLOROPHENYL)-7-(2,4-DICHLOROPHENYL)-2,2-DIMETHYL-3,4-DIHYDRO-2H-PYRANO[2,3-B]PYRIDINE-4-CARBOXAMIDE (ENANTIOMERIC MIX)]	2.48 µM	97 nM	
CC1(C)CC(=O)c2cc(-c3ccc(Cl)cc3)c(-c3ccccc3Cl)nc2O1	2.3 µM	120 nM	
COC1CC(C)(C)Oc2nc(-c3ccc(Cl)cc3Cl)c(-c3ccc(Cl)cc3)cc21 (racemic)	3.79 µM	19 nM	
C[C@@H](O)C(=O)NC1CC2(CCCCC2)Oc2nc(-c3ccccc3Cl)c(-c3ccc(Cl)cc3)cc21 (stereo in doubt; 12h) [(2R)-N-(7'-(2-CHLOROPHENYL)-6'-(4-CHLOROPHENYL)-3',4'-DIHYDROSPIRO[CYCLOHEXANE-1,2'-PYRANO[2,3-B]PYRIDINE]-4'-YL)-2-HYDROXYPROPANAMIDE (ENANTIOMERIC MIX)]	3.4 µM	2 nM	
CC1(C)CC(=O)c2cc(-c3ccc(Cl)cc3)c(-c3ccc(Cl)cc3Cl)nc2O1	1.3 µM	47 nM	
